According to ChEMBL document CHEMBL1687824, “Overexpression of patA and patB, which encode ABC transporters, is associated with fluoroquinolone resistance in clinical isolates of Streptococcus pneumoniae” (2011):
Converted amounts (≈) assume the structure as drawn.

Assays:
Type in all cases: functional
[1] = tested on: Streptococcus pneumoniae; experiment: Antibacterial activity against fluoroquinolone, dye-resistant Streptococcus pneumoniae by standardized agar doubling dilution method
Method in brief: (§1)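 MIC by agar doubling dilution following BSAC guidelines. Strains grown in brain heart infusion broth 24 h at 37°C in 5% CO2. Where an efflux pump inhibitor applies, MIC redetermined with reserpine at 20 μg/ml or sodium orthovanadate at 50 μM. Synergy taken as a fall in MIC of ≥2 dilutions with inhibitor present. Dye resistance defined relative to R6 (both dyes ≥2 dilutions higher).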

[2] = tested on: Streptococcus pneumoniae; experiment: Antibacterial activity against fluoroquinolone, dye-susceptible Streptococcus pneumoniae by standardized agar doubling dilution method in presence of 20 ug/ml reserpine efflux pump inhibitor; method in brief: as §1
[3] = tested on: Streptococcus pneumoniae; experiment: Antibacterial activity against fluoroquinolone, dye-susceptible Streptococcus pneumoniae by standardized agar doubling dilution method in presence of 50 uM sodium orthovanadate efflux pump inhibitor; method in brief: as §1
[4] = tested on: Streptococcus pneumoniae; experiment: Antibacterial activity against Streptococcus pneumoniae M45A overexpressing patA, patB and inactivated patA with single mutation by standardized agar doubling dilution method
Method in brief: (§2)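 MICs were determined by agar doubling dilution following BSAC guidelines, with no efflux inhibitor. Strains were grown in brain heart infusion broth for 24 h at 37°C in 5% CO2. Species identity was confirmed by Gram stain, optochin sensitivity and capsule test. Control strain R6 was tested alongside.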

[5] = tested on: Streptococcus pneumoniae; experiment: Antibacterial activity against Streptococcus pneumoniae M305 overexpressing patA, patB and inactivated patB with single mutation by standardized agar doubling dilution method
Method in brief: (§3)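 MICs determined by BSAC standardized agar doubling dilution. Strains were grown in brain heart infusion broth for 24 h at 37°C in 5% CO2. Inhibitor arms had reserpine at 20 μg/ml or sodium orthovanadate at 50 μM in the agar. Mutants were made by transforming magellan2 insertion amplimers into clinical isolates and selecting on spectinomycin 100 mg/liter, with a no-DNA spontaneous-mutation control.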

[6] = tested on: Streptococcus pneumoniae; experiment: Antibacterial activity against fluoroquinolone, dye-resistant Streptococcus pneumoniae M296 overexpressing patA, patB by standardized agar doubling dilution method; method in brief: as §1
[7] = tested on: Streptococcus pneumoniae; experiment: Antibacterial activity against Streptococcus pneumoniae M319 overexpressing patA, patB and inactivated patB with single mutation by standardized agar doubling dilution method; method in brief: as §2
[8] = tested on: Streptococcus pneumoniae; experiment: Antibacterial activity against Streptococcus pneumoniae M315 overexpressing patA, patB and inactivated patA with single mutation by standardized agar doubling dilution method; method in brief: as §3
[9] = tested on: Streptococcus pneumoniae; experiment: Antibacterial activity against fluoroquinolone, dye-susceptible Streptococcus pneumoniae M295 S overexpressing patA, patB by standardized agar doubling dilution method; method in brief: as §1
[10] = tested on: Streptococcus pneumoniae; experiment: Antibacterial activity against Streptococcus pneumoniae M303 overexpressing patA, patB and inactivated patA with single mutation by standardized agar doubling dilution method; method in brief: as §3
[11] = tested on: Streptococcus pneumoniae; experiment: Antibacterial activity against fluoroquinolone, dye-resistant Streptococcus pneumoniae M42 overexpressing patA, patB by standardized agar doubling dilution method in presence of 20 ug/ml reserpine efflux pump inhibitor; method in brief: as §1
[12] = tested on: Streptococcus pneumoniae; experiment: Antibacterial activity against Streptococcus pneumoniae M45B overexpressing patA, patB and inactivated patB with single mutation by standardized agar doubling dilution method in presence of 20 ug/ml reserpine efflux pump inhibitor
Method in brief: (§4)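 MICs were determined by BSAC agar doubling dilution in the presence of reserpine at 20 μg/ml. Strains were grown in BHI broth for 24 h at 37°C in 5% CO2, with R6 as control. Synergy was defined as an MIC drop of ≥2 dilutions with the inhibitor.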

[13] = tested on: Streptococcus pneumoniae; experiment: Antibacterial activity against fluoroquinolone, dye-resistant Streptococcus pneumoniae M50 overexpressing patA, patB by standardized agar doubling dilution method in presence of 20 ug/ml reserpine efflux pump inhibitor; method in brief: as §1
[14] = tested on: Streptococcus pneumoniae; experiment: Antibacterial activity against Streptococcus pneumoniae M50A overexpressing patA, patB and inactivated patA with single mutation by standardized agar doubling dilution method in presence of 20 ug/ml reserpine efflux pump inhibitor; method in brief: as §4
[15] = tested on: Streptococcus pneumoniae; experiment: Antibacterial activity against Streptococcus pneumoniae M317 overexpressing patA, patB and inactivated patB with single mutation by standardized agar doubling dilution method in presence of 20 ug/ml reserpine efflux pump inhibitor; method in brief: as §4
[16] = tested on: Streptococcus pneumoniae; experiment: Antibacterial activity against Streptococcus pneumoniae M318 overexpressing patA, patB and inactivated patA with single mutation by standardized agar doubling dilution method in presence of 20 ug/ml reserpine efflux pump inhibitor; method in brief: as §4
[17] = tested on: Streptococcus pneumoniae; experiment: Antibacterial activity against fluoroquinolone-resistant Streptococcus pneumoniae M97 FQ-R overexpressing patA, patB by standardized agar doubling dilution method in presence of 20 ug/ml reserpine efflux pump inhibitor
Method in brief: (§5)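 MIC by agar doubling dilution per BSAC guidelines; strains pregrown in brain heart infusion broth 24 h, 37°C, 5% CO2. MICs measured alone and with efflux pump inhibitors reserpine (20 μg/ml) or sodium orthovanadate (50 μM); synergy defined as ≥2-dilution MIC reduction in presence of inhibitor.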

[18] = tested on: Streptococcus pneumoniae; experiment: Antibacterial activity against Streptococcus pneumoniae M306 overexpressing patA, patB and inactivated patB with single mutation by standardized agar doubling dilution method in presence of 20 ug/ml reserpine efflux pump inhibitor; method in brief: as §3
[19] = tested on: Streptococcus pneumoniae; experiment: Antibacterial activity against Streptococcus pneumoniae M46B overexpressing patA, patB and inactivated patB with single mutation by standardized agar doubling dilution method in presence of 20 ug/ml reserpine efflux pump inhibitor; method in brief: as §4
[20] = tested on: Streptococcus pneumoniae; experiment: Antibacterial activity against Streptococcus pneumoniae M50A overexpressing patA, patB and inactivated patA with single mutation by standardized agar doubling dilution method in presence of 50 uM sodium orthovanadate efflux pump inhibitor
Method in brief: (§6)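 MICs were determined by BSAC agar doubling dilution in the presence of sodium orthovanadate at 50 μM. Cultures were grown in BHI broth for 24 h at 37°C in 5% CO2, with R6 as control. Synergy was defined as an MIC reduction of ≥2 dilutions with the inhibitor present.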

[21] = tested on: Streptococcus pneumoniae; experiment: Antibacterial activity against fluoroquinolone, dye-resistant Streptococcus pneumoniae M87 overexpressing patA, patB by standardized agar doubling dilution method in presence of 50 uM sodium orthovanadate efflux pump inhibitor; method in brief: as §1
[22] = tested on: Streptococcus pneumoniae; experiment: Antibacterial activity against Streptococcus pneumoniae M310 overexpressing patA, patB and inactivated patB with single mutation by standardized agar doubling dilution method in presence of 50 uM sodium orthovanadate efflux pump inhibitor; method in brief: as §3
[23] = tested on: Streptococcus pneumoniae; experiment: Antibacterial activity against fluoroquinolone-resistant Streptococcus pneumoniae M83 FQ-R overexpressing patA, patB by standardized agar doubling dilution method in presence of 50 uM sodium orthovanadate efflux pump inhibitor; method in brief: as §5
[24] = tested on: Streptococcus pneumoniae; experiment: Antibacterial activity against Streptococcus pneumoniae M318 overexpressing patA, patB and inactivated patA with single mutation by standardized agar doubling dilution method in presence of 50 uM sodium orthovanadate efflux pump inhibitor; method in brief: as §6
[25] = tested on: Streptococcus pneumoniae; experiment: Antibacterial activity against Streptococcus pneumoniae M306 overexpressing patA, patB and inactivated patB with single mutation by standardized agar doubling dilution method in presence of 50 uM sodium orthovanadate efflux pump inhibitor; method in brief: as §3
[26] = tested on: Streptococcus pneumoniae; experiment: Antibacterial activity against fluoroquinolone-resistant Streptococcus pneumoniae M98 FQ-R overexpressing patA, patB by standardized agar doubling dilution method in presence of 50 uM sodium orthovanadate efflux pump inhibitor
Method in brief: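 Clinical S. pneumoniae isolates grown in BHI broth 24 h at 37°C in 5% CO2. MICs by agar doubling dilution per BSAC guidelines, alone or with efflux inhibitor reserpine (20 μg/ml) or sodium orthovanadate (50 μM). Synergy defined as ≥2-dilution MIC reduction in presence of inhibitor.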

[27] = tested on: Streptococcus pneumoniae; experiment: Antibacterial activity against Streptococcus pneumoniae M300 overexpressing patA, patB and inactivated patA with single mutation by standardized agar doubling dilution method in presence of 50 uM sodium orthovanadate efflux pump inhibitor; method in brief: as §3

Compound: O=C(O)c1cn(C2CC2)c2cc(N3CCNCC3)c(F)cc2c1=O [CIPROFLOXACIN]
- MIC90 [1]: 16 µg/mL (≈ 48.3 µM)
- MIC90 [2]: 0.5 µg/mL
- MIC90 [3]: 0.5 µg/mL
- MIC [4]: 1 µg/mL (≈ 3.02 µM)
- MIC [5]: 8 µg/mL (≈ 24.1 µM)
- MIC [6]: 2 µg/mL (≈ 6.04 µM)
- MIC [7]: 16 µg/mL (≈ 48.3 µM)
- MIC [8]: 2 µg/mL (≈ 6.04 µM)
- MIC [9]: 1 µg/mL (≈ 3.02 µM)
- MIC [10]: 2 µg/mL (≈ 6.04 µM)
- MIC [11]: 32 µg/mL
- MIC [12]: 1 µg/mL
- MIC [13]: 32 µg/mL
- MIC [14]: 4 µg/mL
- MIC [15]: 8 µg/mL
- MIC [16]: 16 µg/mL
- MIC [17]: 4 µg/mL
- MIC [18]: 4 µg/mL
- MIC [19]: 0.12 µg/mL
- MIC [20]: 4 µg/mL
- MIC [21]: 16 µg/mL
- MIC [22]: 2 µg/mL
- MIC [23]: 1 µg/mL
- MIC [24]: 16 µg/mL
- MIC [25]: 4 µg/mL
- MIC [26]: 32 µg/mL
- MIC [27]: 2 µg/mL

Compound: CC[n+]1c(-c2ccccc2)c2cc(N)ccc2c2ccc(N)cc21.[Br-] [HOMIDIUM BROMIDE]
- MIC90 [1]: 8 µg/mL
- MIC90 [2]: 0.25 µg/mL
- MIC90 [3]: 0.25 µg/mL
- MIC [4]: 0.5 µg/mL
- MIC [5]: 0.5 µg/mL
- MIC [6]: 8 µg/mL
- MIC [7]: 0.5 µg/mL
- MIC [8]: 0.25 µg/mL
- MIC [9]: 2 µg/mL
- MIC [10]: 1 µg/mL
- MIC [11]: 0.5 µg/mL
- MIC [12]: 0.5 µg/mL
- MIC [13]: 0.5 µg/mL
- MIC [14]: 0.5 µg/mL
- MIC [15]: 0.5 µg/mL
- MIC [16]: 0.5 µg/mL
- MIC [17]: 0.5 µg/mL
- MIC [18]: 0.5 µg/mL
- MIC [19]: 0.5 µg/mL
- MIC [20]: 0.5 µg/mL
- MIC [21]: 1 µg/mL
- MIC [22]: 8 µg/mL
- MIC [23]: 4 µg/mL
- MIC [24]: 0.5 µg/mL
- MIC [25]: 0.5 µg/mL
- MIC [26]: 1 µg/mL
- MIC [27]: 0.5 µg/mL
